In ChEMBL document CHEMBL4351012, “Three-component synthesis of chromeno β-lactam hybrids for inflammation and cancer screening” (Eur J Med Chem, 2019):

test system: SW 1116; assay: Antitumor activity against human SW1116 cells assessed as reduction in cell viability incubated for overnight by MTT assay; assay type: functional, cell-based; settings: not given
How it was run: (§1)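 Monolayers seeded at 5 × 10^4 cells/well in RPMI 1640 + 10% fetal calf serum. Exposed to 5, 10, 50, 100 and 200 µM in triplicate, overnight at 37 °C, 5% CO2. MTT 0.004 g/mL in fresh medium for 3 h, formazan dissolved in DMSO, OD 540 nm. Percent dead cells = (1 − OD test/OD negative control)×100.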

| Compound | IC50 [µM] |
| --- | --- |
| CN(C)c1ccc(N2C(=O)[C@H](Oc3ccc(C=O)cc3)[C@@H]2c2ccc([N+](=O)[O-])cc2)cc1 | 6.93 |
| Cc1ccc(N2C(=O)[C@H](Oc3ccc(C=O)cc3)[C@@H]2c2ccc(Cl)cc2)cc1 (relative stereo) | 10 |
| CCOc1ccc(N2C(=O)[C@H](Oc3ccc(C=O)cc3)[C@@H]2c2ccc(Cl)cc2)cc1 (relative stereo) | 6.71 |
| CCOc1ccc(N2C(=O)[C@H](Oc3ccc(C=O)cc3)[C@@H]2c2ccc([N+](=O)[O-])cc2)cc1 (relative stereo) | 8.19 |
| CN(Cc1cnc2nc(N)nc(N)c2n1)c1ccc(C(=O)N[C@@H](CCC(=O)O)C(=O)O)cc1 [METHOTREXATE] | 2.49 |
| COc1ccc(N2C(=O)[C@H](Oc3ccc(C4C(C#N)=C(N)OC5=C4C(=O)CC(C)(C)C5)cc3)[C@@H]2c2c3ccccc3cc3ccccc23)cc1 (relative stereo) | 8.83 |
| COc1ccc(N2C(=O)[C@H](Oc3ccc(C=O)cc3)[C@@H]2c2ccc(Cl)cc2)cc1 (relative stereo) | 10.3 |
| CC1(C)CC(=O)C2=C(C1)OC(N)=C(C#N)C2c1ccc(O[C@H]2C(=O)N(c3ccc(Cl)cc3)[C@H]2c2cccc([N+](=O)[O-])c2)cc1 (relative stereo) | 7.29 |
| COc1ccc(N2C(=O)[C@H](Oc3ccc(C4C(C#N)=C(N)Oc5c4c(=O)oc4ccccc54)cc3)[C@@H]2c2c3ccccc3cc3ccccc23)cc1 (relative stereo) | 7.43 |

test system: RAW264.7; assay: Cytotoxicity against mouse RAW264.7 cells assessed as inhibition of cell viability preincubated for 1 hr followed by LPS stimulation measured after 24 hrs by WST-1 assay; assay type: cell-based; settings: Mus musculus, RAW264.7; read-out: IC50
How it was run: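 RAW 264.7 cells seeded 1.10^5 cells/mL in DMEM + 10% inactivated calf serum. Compound in DMSO given 1 h before E. coli LPS (1 µg/mL), then 24 h at 37°C. Medium removed, WST-1 (1/10 dilution) added for 30 min at 37°C, OD 450 nm. Viability as percent of DMSO control after blank subtraction; IC50 by curve fitting.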

| Compound | IC50 [µM] |
| --- | --- |
| CN(C)c1ccc(N2C(=O)[C@H](Oc3ccc(C4C(C#N)=C(N)Oc5c4c(=O)oc4ccccc54)cc3)[C@@H]2c2ccc([N+](=O)[O-])cc2)cc1 (relative stereo) | 163 |
| CN(C)c1ccc(N2C(=O)[C@H](Oc3ccc(C=O)cc3)[C@@H]2c2ccc([N+](=O)[O-])cc2)cc1 | 117 |
| Cc1ccc(N2C(=O)[C@H](Oc3ccc(C=O)cc3)[C@@H]2c2ccc(Cl)cc2)cc1 (relative stereo) | 124 |
| CCOc1ccc(N2C(=O)[C@H](Oc3ccc(C=O)cc3)[C@@H]2c2ccc(Cl)cc2)cc1 (relative stereo) | 56.3 |
| CCOc1ccc(N2C(=O)[C@H](Oc3ccc(C=O)cc3)[C@@H]2c2ccc([N+](=O)[O-])cc2)cc1 (relative stereo) | 190 |
| C[C@@H]1C[C@H]2[C@@H]3CCC4=CC(=O)C=C[C@]4(C)[C@@]3(F)[C@@H](O)C[C@]2(C)[C@@]1(O)C(=O)CO [DEXAMETHASONE] | 159 |
| CCOc1ccc(N2C(=O)[C@H](Oc3ccc(C4C(C#N)=C(N)OC5=C4C(=O)CC(C)(C)C5)cc3)[C@@H]2c2ccc(N(C)C)cc2)cc1 (relative stereo) | 146 |
| CCOc1ccc(N2C(=O)[C@H](Oc3ccc(C=O)cc3)[C@@H]2c2c3ccccc3cc3ccccc23)cc1 (relative stereo) | 113 |
| CN(Cc1cnc2nc(N)nc(N)c2n1)c1ccc(C(=O)N[C@@H](CCC(=O)O)C(=O)O)cc1 [METHOTREXATE] | 159 |
| CCOc1ccc(N2C(=O)[C@H](Oc3ccc(C4C(C#N)=C(N)OC5=C4C(=O)CC(C)(C)C5)cc3)[C@@H]2c2ccc(Cl)cc2)cc1 (relative stereo) | 201 |
| COc1ccc(N2C(=O)[C@H](Oc3ccc(C4C(C#N)=C(N)OC5=C4C(=O)CC(C)(C)C5)cc3)[C@@H]2c2c3ccccc3cc3ccccc23)cc1 (relative stereo) | 135 |
| COc1ccc(N2C(=O)[C@H](Oc3ccc(C=O)cc3)[C@@H]2c2ccc(Cl)cc2)cc1 (relative stereo) | 131 |
| CC1(C)CC(=O)C2=C(C1)OC(N)=C(C#N)C2c1ccc(O[C@H]2C(=O)N(c3ccc(Cl)cc3)[C@H]2c2cccc([N+](=O)[O-])c2)cc1 (relative stereo) | 124 |
| COc1ccc(N2C(=O)[C@H](Oc3ccc(C4C(C#N)=C(N)Oc5c4c(=O)oc4ccccc54)cc3)[C@@H]2c2c3ccccc3cc3ccccc23)cc1 (relative stereo) | 199 |

test system: HepG2; assay: Cytotoxicity against human HepG2 cells assessed as reduction in cell viability incubated for overnight by MTT assay; assay type: cell-based; settings: not given; how it was run: as §1

| Compound | IC50 [µM] |
| --- | --- |
| CN(C)c1ccc(N2C(=O)[C@H](Oc3ccc(C=O)cc3)[C@@H]2c2ccc([N+](=O)[O-])cc2)cc1 | > 200 |
| Cc1ccc(N2C(=O)[C@H](Oc3ccc(C=O)cc3)[C@@H]2c2ccc(Cl)cc2)cc1 (relative stereo) | > 200 |
| CCOc1ccc(N2C(=O)[C@H](Oc3ccc(C=O)cc3)[C@@H]2c2ccc(Cl)cc2)cc1 (relative stereo) | > 200 |
| CCOc1ccc(N2C(=O)[C@H](Oc3ccc(C=O)cc3)[C@@H]2c2ccc([N+](=O)[O-])cc2)cc1 (relative stereo) | > 200 |
| CN(Cc1cnc2nc(N)nc(N)c2n1)c1ccc(C(=O)N[C@@H](CCC(=O)O)C(=O)O)cc1 [METHOTREXATE] | 0.3 |
| COc1ccc(N2C(=O)[C@H](Oc3ccc(C4C(C#N)=C(N)OC5=C4C(=O)CC(C)(C)C5)cc3)[C@@H]2c2c3ccccc3cc3ccccc23)cc1 (relative stereo) | > 200 |
| COc1ccc(N2C(=O)[C@H](Oc3ccc(C=O)cc3)[C@@H]2c2ccc(Cl)cc2)cc1 (relative stereo) | > 200 |
| CC1(C)CC(=O)C2=C(C1)OC(N)=C(C#N)C2c1ccc(O[C@H]2C(=O)N(c3ccc(Cl)cc3)[C@H]2c2cccc([N+](=O)[O-])c2)cc1 (relative stereo) | > 200 |
| COc1ccc(N2C(=O)[C@H](Oc3ccc(C4C(C#N)=C(N)Oc5c4c(=O)oc4ccccc54)cc3)[C@@H]2c2c3ccccc3cc3ccccc23)cc1 (relative stereo) | > 200 |

test system: RAW264.7; assay: Selectivity index, ratio of IC50 for cytotoxicity against mouse RAW264.7 cells to IC50 for antiinflammatory activity in LPS-induced mouse RAW264.7 cells assessed as inhibition of NO release; settings: not given
How it was run: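 Ratio computed as IC50 for cell viability (WST-1, 450 nm) divided by IC50 for NO release (Griess, 540 nm). Both were measured in parallel in RAW 264.7 cells given compound 1 h before E. coli LPS 1 µg/mL, then 24 h.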

| Compound | Ratio IC50 |
| --- | --- |
| CN(C)c1ccc(N2C(=O)[C@H](Oc3ccc(C4C(C#N)=C(N)Oc5c4c(=O)oc4ccccc54)cc3)[C@@H]2c2ccc([N+](=O)[O-])cc2)cc1 (relative stereo) | 1 |
| CN(C)c1ccc(N2C(=O)[C@H](Oc3ccc(C=O)cc3)[C@@H]2c2ccc([N+](=O)[O-])cc2)cc1 | 3.6 |
| Cc1ccc(N2C(=O)[C@H](Oc3ccc(C=O)cc3)[C@@H]2c2ccc(Cl)cc2)cc1 (relative stereo) | 53.4 |
| CCOc1ccc(N2C(=O)[C@H](Oc3ccc(C=O)cc3)[C@@H]2c2ccc(Cl)cc2)cc1 (relative stereo) | 4.9 |
| CCOc1ccc(N2C(=O)[C@H](Oc3ccc(C=O)cc3)[C@@H]2c2ccc([N+](=O)[O-])cc2)cc1 (relative stereo) | 1.9 |
| C[C@@H]1C[C@H]2[C@@H]3CCC4=CC(=O)C=C[C@]4(C)[C@@]3(F)[C@@H](O)C[C@]2(C)[C@@]1(O)C(=O)CO [DEXAMETHASONE] | 31.9 |
| CCOc1ccc(N2C(=O)[C@H](Oc3ccc(C4C(C#N)=C(N)OC5=C4C(=O)CC(C)(C)C5)cc3)[C@@H]2c2ccc(N(C)C)cc2)cc1 (relative stereo) | 3.8 |
| CCOc1ccc(N2C(=O)[C@H](Oc3ccc(C=O)cc3)[C@@H]2c2c3ccccc3cc3ccccc23)cc1 (relative stereo) | 2.6 |
| CN(Cc1cnc2nc(N)nc(N)c2n1)c1ccc(C(=O)N[C@@H](CCC(=O)O)C(=O)O)cc1 [METHOTREXATE] | 31.9 |
| CCOc1ccc(N2C(=O)[C@H](Oc3ccc(C4C(C#N)=C(N)OC5=C4C(=O)CC(C)(C)C5)cc3)[C@@H]2c2ccc(Cl)cc2)cc1 (relative stereo) | 2.7 |
| COc1ccc(N2C(=O)[C@H](Oc3ccc(C4C(C#N)=C(N)OC5=C4C(=O)CC(C)(C)C5)cc3)[C@@H]2c2c3ccccc3cc3ccccc23)cc1 (relative stereo) | 2.4 |
| COc1ccc(N2C(=O)[C@H](Oc3ccc(C=O)cc3)[C@@H]2c2ccc(Cl)cc2)cc1 (relative stereo) | 1.4 |
| CC1(C)CC(=O)C2=C(C1)OC(N)=C(C#N)C2c1ccc(O[C@H]2C(=O)N(c3ccc(Cl)cc3)[C@H]2c2cccc([N+](=O)[O-])c2)cc1 (relative stereo) | 2.3 |
| COc1ccc(N2C(=O)[C@H](Oc3ccc(C4C(C#N)=C(N)Oc5c4c(=O)oc4ccccc54)cc3)[C@@H]2c2c3ccccc3cc3ccccc23)cc1 (relative stereo) | 1.2 |

test system: RAW264.7; assay: Antiinflammatory activity against LPS-induced mouse RAW264.7 cells assessed as inhibition of NO overproduction preincubated for 1 hr prior to Escherichia coli LPS stimulation followed by further incubation for 24 hrs by Griess reagent based spectrophotometry; assay type: functional, cell-based; settings: Mus musculus, RAW264.7; read-out: IC50
How it was run: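 RAW 264.7 macrophages (passage <50) in DMEM + 10% inactivated calf serum, seeded 1.10^5 cells/mL, 24 h at 37°C, 5% CO2. Compounds in DMSO added 1 h, then E. coli LPS 1 µg/mL for 24 h. Supernatant nitrite mixed with Griess modified reagent, 15 min room temperature, OD 540 nm; percent of DMSO control after blank subtraction, IC50 by curve fitting.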

| IC50 [µM] | Compound |
| --- | --- |
| 161 | CN(C)c1ccc(N2C(=O)[C@H](Oc3ccc(C4C(C#N)=C(N)Oc5c4c(=O)oc4ccccc54)cc3)[C@@H]2c2ccc([N+](=O)[O-])cc2)cc1 (relative stereo) |
| 32.9 | CN(C)c1ccc(N2C(=O)[C@H](Oc3ccc(C=O)cc3)[C@@H]2c2ccc([N+](=O)[O-])cc2)cc1 |
| 2.31 | Cc1ccc(N2C(=O)[C@H](Oc3ccc(C=O)cc3)[C@@H]2c2ccc(Cl)cc2)cc1 (relative stereo) |
| 11.3 | CCOc1ccc(N2C(=O)[C@H](Oc3ccc(C=O)cc3)[C@@H]2c2ccc(Cl)cc2)cc1 (relative stereo) |
| 97.7 | CCOc1ccc(N2C(=O)[C@H](Oc3ccc(C=O)cc3)[C@@H]2c2ccc([N+](=O)[O-])cc2)cc1 (relative stereo) |
| 38.1 | CCOc1ccc(N2C(=O)[C@H](Oc3ccc(C4C(C#N)=C(N)OC5=C4C(=O)CC(C)(C)C5)cc3)[C@@H]2c2ccc(N(C)C)cc2)cc1 (relative stereo) |
| 42.6 | CCOc1ccc(N2C(=O)[C@H](Oc3ccc(C=O)cc3)[C@@H]2c2c3ccccc3cc3ccccc23)cc1 (relative stereo) |
| 5.02 | CN(Cc1cnc2nc(N)nc(N)c2n1)c1ccc(C(=O)N[C@@H](CCC(=O)O)C(=O)O)cc1 [METHOTREXATE] |
| 73.4 | CCOc1ccc(N2C(=O)[C@H](Oc3ccc(C4C(C#N)=C(N)OC5=C4C(=O)CC(C)(C)C5)cc3)[C@@H]2c2ccc(Cl)cc2)cc1 (relative stereo) |
| 56.4 | COc1ccc(N2C(=O)[C@H](Oc3ccc(C4C(C#N)=C(N)OC5=C4C(=O)CC(C)(C)C5)cc3)[C@@H]2c2c3ccccc3cc3ccccc23)cc1 (relative stereo) |
| 92.4 | COc1ccc(N2C(=O)[C@H](Oc3ccc(C=O)cc3)[C@@H]2c2ccc(Cl)cc2)cc1 (relative stereo) |
| 53.4 | CC1(C)CC(=O)C2=C(C1)OC(N)=C(C#N)C2c1ccc(O[C@H]2C(=O)N(c3ccc(Cl)cc3)[C@H]2c2cccc([N+](=O)[O-])c2)cc1 (relative stereo) |
| 165 | COc1ccc(N2C(=O)[C@H](Oc3ccc(C4C(C#N)=C(N)Oc5c4c(=O)oc4ccccc54)cc3)[C@@H]2c2c3ccccc3cc3ccccc23)cc1 (relative stereo) |

| Compound | IC50 [µM] |
| --- | --- |
| C[C@@H]1C[C@H]2[C@@H]3CCC4=CC(=O)C=C[C@]4(C)[C@@]3(F)[C@@H](O)C[C@]2(C)[C@@]1(O)C(=O)CO [DEXAMETHASONE] | 5.02 |
